In ChEMBL document CHEMBL5260840 (J Med Chem, 2019) one finds Activity data, which are given here for twelve molecules.

What all share (format): cell-based
Experiment [1] addresses von Hippel-Lindau disease tumor suppressor/Bromodomain-containing protein 9 (Homo sapiens) (UniProt Q9H8M2+P40337). The experiment in a line: PROTAC activity at VHL/BRD9 in human Ri-1 cells assessed as remaining BRD9 protein level at 1 uM incubated for 2 hrs by Western blot analysis relative to control. A digest of the protocol: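 Ri-1 cells exposed to compound for the stated time before harvest; BRD9, BRD7 and β-actin measured by Western blot, band intensities quantified and set against DMSO-treated control.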

Experiment [2] deals with T1, von Hippel-Lindau disease tumor suppressor/Bromodomain-containing protein 7 (Homo sapiens) (UniProt Q9NPI1+P40337). Description: PROTAC activity at VHL/BRD7 in human HeLa cells assessed as remaining BRD7 protein level at 1 uM incubated for 4 hrs by Western blot analysis relative to control. Background: In western blotting, separated proteins are transferred to a membrane and probed.
T1 sequence (P40337 whole entry, looked up): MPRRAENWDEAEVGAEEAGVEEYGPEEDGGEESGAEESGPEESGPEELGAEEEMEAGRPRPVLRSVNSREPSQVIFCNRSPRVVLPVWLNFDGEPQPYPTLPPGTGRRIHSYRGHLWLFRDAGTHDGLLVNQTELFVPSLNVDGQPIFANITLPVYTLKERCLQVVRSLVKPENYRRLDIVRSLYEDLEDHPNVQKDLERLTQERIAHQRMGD
T1 sequence (Q9NPI1 whole entry, looked up): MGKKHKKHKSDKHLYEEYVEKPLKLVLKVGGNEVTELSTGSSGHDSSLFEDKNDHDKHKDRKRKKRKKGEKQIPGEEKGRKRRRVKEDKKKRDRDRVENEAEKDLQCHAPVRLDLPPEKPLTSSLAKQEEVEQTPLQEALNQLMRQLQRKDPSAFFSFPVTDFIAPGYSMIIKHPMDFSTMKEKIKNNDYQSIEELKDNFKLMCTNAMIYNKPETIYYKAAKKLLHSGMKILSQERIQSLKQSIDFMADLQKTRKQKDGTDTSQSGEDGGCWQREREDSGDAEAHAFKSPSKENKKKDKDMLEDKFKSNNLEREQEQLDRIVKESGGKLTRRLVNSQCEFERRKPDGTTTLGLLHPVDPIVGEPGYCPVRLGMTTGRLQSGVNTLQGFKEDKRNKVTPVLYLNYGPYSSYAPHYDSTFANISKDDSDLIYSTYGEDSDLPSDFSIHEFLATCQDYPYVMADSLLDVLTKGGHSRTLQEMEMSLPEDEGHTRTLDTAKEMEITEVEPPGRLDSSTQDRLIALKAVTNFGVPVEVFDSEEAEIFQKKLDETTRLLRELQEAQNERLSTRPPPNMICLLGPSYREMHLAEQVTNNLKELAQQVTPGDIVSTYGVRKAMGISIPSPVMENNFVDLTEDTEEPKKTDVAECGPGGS

Experiment [3] addresses T1, von Hippel-Lindau disease tumor suppressor/Bromodomain-containing protein 7 (Homo sapiens). Description: PROTAC activity at VHL/BRD7 in human Ri-1 cells assessed as remaining BRD7 protein level at 1 uM incubated for 2 hrs by Western blot analysis relative to control.

von Hippel-Lindau disease tumor suppressor/Bromodomain-containing protein 9 (Homo sapiens), sequence (P40337 whole entry, looked up): as the sequence (P40337 whole entry, looked up) above
von Hippel-Lindau disease tumor suppressor/Bromodomain-containing protein 9 (Homo sapiens), sequence (Q9H8M2 whole entry, looked up): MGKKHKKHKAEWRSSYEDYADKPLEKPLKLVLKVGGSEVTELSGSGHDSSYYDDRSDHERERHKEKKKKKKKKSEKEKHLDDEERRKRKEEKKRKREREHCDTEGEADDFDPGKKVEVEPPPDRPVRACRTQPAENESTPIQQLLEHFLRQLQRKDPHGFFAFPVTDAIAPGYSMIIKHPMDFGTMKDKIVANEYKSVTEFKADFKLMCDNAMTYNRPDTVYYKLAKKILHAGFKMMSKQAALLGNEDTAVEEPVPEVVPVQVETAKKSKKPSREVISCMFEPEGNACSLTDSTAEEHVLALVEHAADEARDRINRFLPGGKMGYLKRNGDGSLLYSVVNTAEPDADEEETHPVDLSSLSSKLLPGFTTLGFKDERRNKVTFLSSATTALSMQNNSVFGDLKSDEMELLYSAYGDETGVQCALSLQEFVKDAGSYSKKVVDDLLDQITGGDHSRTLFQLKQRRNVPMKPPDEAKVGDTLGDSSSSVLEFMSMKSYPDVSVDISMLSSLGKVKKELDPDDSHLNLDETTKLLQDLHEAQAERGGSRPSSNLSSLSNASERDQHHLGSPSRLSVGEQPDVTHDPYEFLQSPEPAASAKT

As to `COc1cc(-c2cn(C)c(=O)c3cnccc23)c(OC)cc1CN1CC(NC(=O)COCCOCCOCCOc2cc(-c3scnc3C)ccc2CNC(=O)[C@@H]2C[C@@H](O)CN2C(=O)[C@@H](NC(=O)C2(F)CC2)C(C)(C)C)C1`, the Activity in experiment [1] stood at 95%; in experiment [2], 138%; in experiment [3], 85%.
For `COc1cc(-c2cn(C)c(=O)c3cnccc23)c(OC)cc1CN1CC(NC(=O)COCCOc2cc(-c3scnc3C)ccc2CNC(=O)[C@@H]2C[C@@H](O)CN2C(=O)[C@@H](NC(=O)C2(F)CC2)C(C)(C)C)C1`, the Activity worked out at 99% in experiment [1], 158% in experiment [2] and 112% in experiment [3].
On to `COc1cc(-c2cn(C)c(=O)c3cnccc23)c(OC)cc1CN1CCN(CCOCCOc2cc(-c3scnc3C)ccc2CNC(=O)[C@@H]2C[C@@H](O)CN2C(=O)[C@@H](NC(=O)C2(F)CC2)C(C)(C)C)CC1`, for which the Activity in experiment [1] stood at 94%; in experiment [2] it was 3%; in experiment [3], 98%.
Taken in the same sequence, the figures for `COc1cc(-c2cn(C)c(=O)c3cnccc23)c(OC)cc1CN1CC(NC(=O)CCCCOCCOc2cc(-c3scnc3C)ccc2CNC(=O)[C@@H]2C[C@@H](O)CN2C(=O)[C@@H](NC(=O)C2(F)CC2)C(C)(C)C)C1` were 94%, 250% and 97%.
Consider `COc1cc(-c2cn(C)c(=O)c3cnccc23)c(OC)cc1CN1CC(NC(=O)COCCOCCOc2cc(-c3scnc3C)ccc2CNC(=O)[C@@H]2C[C@@H](O)CN2C(=O)[C@@H](NC(=O)C2(F)CC2)C(C)(C)C)C1`, for which the Activity was determined as 103% in experiment [1], 280% in experiment [2] and 120% in experiment [3].
Taken in the same sequence, the figures for `COc1cc(-c2cn(C)c(=O)c3cnccc23)cc(OC)c1CN1CCN(CCCCCOCCOc2cc(-c3scnc3C)ccc2CNC(=O)[C@@H]2C[C@@H](O)CN2C(=O)[C@@H](NC(=O)C2(F)CC2)C(C)(C)C)CC1` were 69%, 98% and 83%.
The like results for `COc1cc(-c2cn(C)c(=O)c3cnccc23)cc(OC)c1CN1CC(NC(=O)COCCOc2cc(-c3scnc3C)ccc2CNC(=O)[C@@H]2C[C@@H](O)CN2C(=O)[C@@H](NC(=O)C2(F)CC2)C(C)(C)C)C1` were, in that order, 109%, 29% and 125%.
On to `COc1cc(-c2cn(C)c(=O)c3cnccc23)c(OC)cc1CN1CCN(CCOCCOCCOCCOc2cc(-c3scnc3C)ccc2CNC(=O)[C@@H]2C[C@@H](O)CN2C(=O)[C@@H](NC(=O)C2(F)CC2)C(C)(C)C)CC1`, for which the Activity in experiment [1] turned out to be 127%; in experiment [2] it was 206%; in experiment [3], 134%.
For `COc1cc(-c2cn(C)c(=O)c3cnccc23)cc(OC)c1CN1CC(NC(=O)COCCOCCOCCOc2cc(-c3scnc3C)ccc2CNC(=O)[C@@H]2C[C@@H](O)CN2C(=O)[C@@H](NC(=O)C2(F)CC2)C(C)(C)C)C1`, the Activity in experiment [1] is 89%; in experiment [2] it was 103%; in experiment [3], 98%.
As for `COc1cc(-c2cn(C)c(=O)c3cnccc23)cc(OC)c1CN1CC(NC(=O)CCCCOCCOc2cc(-c3scnc3C)ccc2CNC(=O)[C@@H]2C[C@@H](O)CN2C(=O)[C@@H](NC(=O)C2(F)CC2)C(C)(C)C)C1`, the Activity in experiment [1] came out at 92%; in experiment [2] it was 31%; in experiment [3] it was 106%.
The like results for `COc1cc(-c2cn(C)c(=O)c3cnccc23)cc(OC)c1CN1CC(NC(=O)COCCOCCOc2cc(-c3scnc3C)ccc2CNC(=O)[C@@H]2C[C@@H](O)CN2C(=O)[C@@H](NC(=O)C2(F)CC2)C(C)(C)C)C1` were, in that order, 95%, 53% and 92%.
Consider `COc1cc(-c2cn(C)c(=O)c3cnccc23)c(OC)cc1CN1CC(NC(=O)CCCCOc2cc(-c3scnc3C)ccc2CNC(=O)[C@@H]2C[C@@H](O)CN2C(=O)[C@@H](NC(=O)C2(F)CC2)C(C)(C)C)C1`, for which the Activity was 110% in experiment [1], 54% in experiment [2] and 131% in experiment [3].
